# Source: PubChem (The Scripps Research Institute Molecular Screening Center)
# In the library only some 1.8% were active in any assay of this set; here they are far more common.
# CHRM5 PAM: human M5 muscarinic receptor positive allosteric modulators, primary screen, CHO-K1 cells, Fluo-8 calcium fluorescence; Muscarinic acetylcholine receptor M5 (Homo sapiens), P08912; CHO-K1 hM5, ACh EC20 PAM; 0% = ACh EC20, 100% = ACh EC100; AID 624038, 2012; hit rate 0.3% among 360,000; activation, % at 3 µM;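 active means activation above the run cutoff, the mean activation of all test compounds plus 3 SD, cut at about 18% in these data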
# Target sequence (P08912 whole entry, looked up): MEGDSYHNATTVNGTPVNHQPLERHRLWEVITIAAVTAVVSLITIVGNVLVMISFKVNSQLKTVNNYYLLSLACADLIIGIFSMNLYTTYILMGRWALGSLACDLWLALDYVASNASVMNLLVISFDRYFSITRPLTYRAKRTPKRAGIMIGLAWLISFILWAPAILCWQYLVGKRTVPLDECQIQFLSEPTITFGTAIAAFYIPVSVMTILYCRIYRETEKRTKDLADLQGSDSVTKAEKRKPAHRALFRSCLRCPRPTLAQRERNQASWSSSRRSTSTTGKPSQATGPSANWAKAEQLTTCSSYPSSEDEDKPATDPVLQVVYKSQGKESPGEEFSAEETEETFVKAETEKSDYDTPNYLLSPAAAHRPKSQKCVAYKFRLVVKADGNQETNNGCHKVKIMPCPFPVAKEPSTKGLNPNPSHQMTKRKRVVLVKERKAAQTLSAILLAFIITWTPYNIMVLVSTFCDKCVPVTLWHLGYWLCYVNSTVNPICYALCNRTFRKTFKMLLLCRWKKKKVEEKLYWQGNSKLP
#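 Assay system: CHO-K1 hM5 cells. Also added: acetylcholine at EC20 concentration, added after compound. Dosing: 3 µM, single dose. Times: compound preincubation 140 s before EC20 acetylcholine addition. Signal: Fluo-8 calcium fluorescence. Measure: % activation relative to EC20 and EC100 ACh responses. Repeats: singlicate, one well per test compound.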
# CHRM4 agonist: human M4 muscarinic receptor agonists, primary screen, CHO-K1 cells, Fluo-8 calcium fluorescence; CHO-K1 hM4/Gqi5; vehicle 0%, full acetylcholine response 100%; Muscarinic acetylcholine receptor M4 (Homo sapiens), P08173; activation, % at 3 µM; AID 624127, 2012; hit rate 0.14% among 360,000;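 active means activation above the run mean over all test wells plus 3 SD, cut at about 32% in these data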;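 further: peak over basal fluorescence ratio per well then scaled between controls; 0% = DMSO wells and 100% = acetylcholine at EC100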
# CHRM4 antagonist: human M4 muscarinic receptor antagonists, primary screen, CHO cells, Fluo-8 calcium fluorescence; CHO-hM4 cells, ACh EC80; hit rate 0.73% among 360,000; Muscarinic acetylcholine receptor M4 (Homo sapiens), P08173; inhibition, % at 3 µM; AID 624125, 2012;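 active means inhibition above its plate's cutoff, the mean inhibition of sample wells plus 3 SD, cut at about 27% in these data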;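 further: 0% = acetylcholine EC80 with DMSO and 100% = DMSO without agonist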
# M5 ag: human M5 muscarinic receptor agonists, primary screen, CHO-K1 cells, Fluo-8 calcium fluorescence; CHO-K1 hM5 cells; 0% DMSO wells, 100% maximal acetylcholine response; activation, % at 3 µM; hit rate 0.19% among 360,000; AID 624037, 2012;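 active means activation above the run's mean over test compounds plus 3 SD, cut at about 23% in these data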;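 further: signal is peak over basal fluorescence ratio across the kinetic read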
# CHRM5 antagonist: human M5 muscarinic receptor antagonists, primary screen, CHO cells, Fluo-8 calcium fluorescence | CHO-hM5 cells, ACh EC80 | hit rate 0.59% among 360,000 | inhibition, % at 3 µM | Muscarinic acetylcholine receptor M5 (Homo sapiens), P08912;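 active means inhibition above a per-plate cutoff, the mean of that plate's test compounds plus 3 SD, cut at about 27% in these data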;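 further: 0% = acetylcholine EC80 with DMSO and 100% = DMSO without agonist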
# CHRM4 PAM: human M4 muscarinic receptor positive allosteric modulators, primary screen, CHO-K1 cells, Fluo-8 calcium fluorescence. Muscarinic acetylcholine receptor M4 (Homo sapiens), P08173. hit rate 0.4% among 360,000. activation, % at 3 µM. CHO-K1 hM4/Gqi5, ACh EC20; 0% = ACh EC20, 100% = maximal ACh;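 active means activation above its plate's cutoff, the mean activation of sample wells plus 3 SD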
# * = called active by the depositor.
SMILES,CHRM5 PAM,CHRM4 agonist,CHRM4 antagonist,M5 ag,CHRM5 antagonist,CHRM4 PAM
CNC(=O)c1cc(C(=O)c2ccc(C(F)(F)F)cc2)c[nH]1,-5.8,4.0,43.5*,2.1,5.3,-16.5
CC(C)CC(=O)Nc1cccc(C(=O)Nc2ccccc2C(=O)O)c1,7.2,-1.8,-22.4,-0.3,-4.6,30.5*
N=C1/C(=C\c2coc3ccccc3c2=O)C(=O)N=C2SC=CN12,-33.5,106.8*,37.8*,108.9*,34.1*,-43.4
COC(=O)Cn1c(O)c(N=NC(=O)CNC(=O)c2ccc3c(c2)OCCO3)c2ccccc21,10.9,3.3,-1.1,-8.6,-1.3,2.0
Cc1cccn2c(=O)c(C=O)c(N3CCCCC3)nc12,19.8*,2.7,-7.0,-1.9,-9.5,13.2
CC(=O)NNc1nc(-c2ccc(C)cc2)cs1,-1.0,0.0,6.9,-3.2,2.2,-0.8
Cc1cccc(N2C(=O)c3cccc4c(N(C)CCO)ccc(c34)C2=O)c1,-17.4,38.2*,21.3,42.1*,22.8,-24.6
COc1ccc(-c2ccc3c(c2)S(=O)(=O)c2cccc(C(=O)N4CCN(c5c(Cl)cncc5Cl)CC4)c2C3=O)cc1OC,-16.2,9.5,3.5,3.5,12.4,-5.0
COc1cccc(/C=C/C(=O)OCC(=O)c2c[nH]c3ccccc23)c1OC,-18.3,14.2,13.2,-0.8,27.2*,-9.4
COc1cc(Br)cc(/C=N/NC(=O)Cc2ccc(C(F)(F)F)cc2[N+](=O)[O-])c1O,-9.2,0.8,-3.2,-0.1,2.8,4.9
c1ccc(C(c2ccccc2)c2noc(CN3CCN(CC4CC4)CC3)n2)cc1,-33.0,0.8,30.8*,-17.6,24.2,-24.3
CC(C)Cc1nnc(NS(=O)(=O)c2ccc(Cl)cc2)s1,-1.5,0.7,-19.4,-1.1,-0.9,15.8*
COc1ccc(N(CC(=O)NCc2ccc(F)cc2)S(=O)(=O)c2c(C)n[nH]c2C)cc1,3.2,2.7,2.2,-2.3,5.7,-2.2
CN1C(=O)c2ccc(C(=O)NCc3ccco3)cc2C1=O,-2.4,0.9,0.1,-2.6,1.2,6.4
O=C(c1ccc(Cl)c([N+](=O)[O-])c1)N(c1ccccn1)c1ccccn1,19.9*,0.3,-1.3,0.2,8.6,7.0
O=c1c(/C=N\NS(=O)(=O)c2ccccc2)coc2ccc(Cl)cc12,-10.9,11.3,0.0,-4.5,35.1*,-6.8
NS(=O)(=O)c1ccc(CNC(=O)c2cccnc2Cl)cc1,5.0,0.1,-7.2,-1.4,2.6,-2.7
CC1=C(C(=O)NCc2ccc3c(c2)OCO3)C2(CCC(C)CC2)OC1=O (stereo unspecified),-21.1,3.5,60.5*,-1.3,8.0,-18.2
CCN(CC)CCn1c(NCc2cccc(OC)c2OC)nc2ccccc21,-11.0,0.0,9.4,-4.7,30.7*,-0.3
COc1cc2c(cc1OC)[C@H](Cc1ccc(O)cc1)NCC2,4.8,0.4,2.1,1.4,1.9,4.7
CCN1C(=O)/C(=C/c2ccc(N3CCCC3)cc2)NC1=S,-21.5,58.4*,36.8*,96.5*,58.9*,-17.3
CCN(CC)CCCOC(=O)C(c1ccccc1)c1ccccc1,-23.8,2.1,91.2*,-5.9,98.2*,-14.7
CSC1=NSC2=NC(=O)/C(=C\c3cccs3)C(=N)N12,-0.4,1.5,2.8,4.5,-1.8,-1.2
O=C1c2ccccc2C(c2nnnn2Cc2ccccc2)N1CCCN1CCOCC1 (stereo unspecified),-0.6,1.4,-26.4,-1.4,-5.6,6.4
